Data taken from ChEMBL document CHEMBL1649441, “Potency and bactericidal activity of iclaprim against recent clinical gram-positive isolates” (2009).
In brackets after ≈: the same amount, converted by molar mass.

Tests used:
Type in all cases: functional
[1] = system: Enterococcus faecalis; assay: Antibacterial activity against Enterococcus faecalis assessed as inhibition of bacterial growth at 0.03 ug/ml by CLSI broth microdilution method
Outline: (§1)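 Clinical isolates from skin/soft tissue, bloodstream and respiratory specimens were tested by broth microdilution per CLSI M7-A7 and M100-S18, with quality controls. Values are the number of isolates inhibited at each concentration, or MIC / percent susceptible. Highest concentration tested was 8 µg/ml for iclaprim and trimethoprim-sulfamethoxazole, and 64 µg/ml for trimethoprim.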

[2] = system: Enterococcus faecalis; assay: (§2) Antibacterial activity against Enterococcus faecalis assessed as inhibition of bacterial growth at […] by CLSI broth microdilution method
[3] = system: Enterococcus faecalis; assay: as §2; remark: listed apart in the source
[4] = system: Enterococcus faecalis; assay: Antibacterial activity against Enterococcus faecalis assessed as inhibition of bacterial growth at 0.5 ug/ml by CLSI broth microdilution method; outline: as §1
[5] = system: Enterococcus faecalis; assay: Antibacterial activity against Enterococcus faecalis assessed as inhibition of bacterial growth at 1 ug/ml by CLSI broth microdilution method; outline: as §1
[6] = system: Enterococcus faecalis; assay: Antibacterial activity against Enterococcus faecalis assessed as inhibition of bacterial growth at 4 ug/ml by CLSI broth microdilution method; outline: as §1
[7] = system: Enterococcus faecalis; assay: Antibacterial activity against Enterococcus faecalis assessed as inhibition of bacterial growth at 8 ug/ml by CLSI broth microdilution method; outline: as §1
[8] = system: Enterococcus faecalis; assay: Antibacterial activity against Enterococcus faecalis assessed as inhibition of bacterial growth at >8 ug/ml by CLSI broth microdilution method; outline: as §1
[9] = system: Enterococcus faecium; assay: Antibacterial activity against Enterococcus faecium assessed as inhibition of bacterial growth at 0.03 ug/ml by CLSI broth microdilution method; outline: as §1
[10] = system: Enterococcus faecium; assay: Antibacterial activity against Enterococcus faecium assessed as inhibition of bacterial growth at 0.06 ug/ml by CLSI broth microdilution method; outline: as §1
[11] = system: Enterococcus faecium; assay: Antibacterial activity against Enterococcus faecium assessed as inhibition of bacterial growth at […] by CLSI broth microdilution method
[12] = system: Enterococcus faecium; assay: Antibacterial activity against Enterococcus faecium assessed as inhibition of bacterial growth at 0.5 ug/ml by CLSI broth microdilution method
[13] = system: Enterococcus faecium; assay: Antibacterial activity against Enterococcus faecium assessed as inhibition of bacterial growth at 1 ug/ml by CLSI broth microdilution method
[14] = system: Enterococcus faecium; assay: Antibacterial activity against Enterococcus faecium assessed as inhibition of bacterial growth at 4 ug/ml by CLSI broth microdilution method
[15] = system: Staphylococcus aureus; assay: Antibacterial activity against Methicillin-sensitive Staphylococcus aureus by CLSI broth microdilution method
[16] = system: Streptococcus sp. 'group A'; assay: Antibacterial activity against Beta-hemolytic Streptococcus group A by CLSI broth microdilution method; outline: as §1
[17] = system: Streptococcus sp. 'group B'; assay: Antibacterial activity against Beta-hemolytic Streptococcus group B by CLSI broth microdilution method; outline: as §1
[18] = system: Enterococcus faecalis; assay: Antibacterial activity against Enterococcus faecalis by CLSI broth microdilution method
[19] = system: Enterococcus faecium; assay: Antibacterial activity against Enterococcus faecium by CLSI broth microdilution method
[20] = system: Staphylococcus aureus; assay: (§3) Antibacterial activity against Methicillin-sensitive Staphylococcus aureus assessed as inhibition of bacterial growth at […] by CLSI broth microdilution method; design: Activity: scale not given: the % may be the effect or the level left
[21] = system: Staphylococcus aureus; assay: as §3; design: Activity: scale not given: the % may be the effect or the level left; remark: listed apart in the source
[22] = system: Staphylococcus aureus; assay: Antibacterial activity against Methicillin-sensitive Staphylococcus aureus assessed as inhibition of bacterial growth at 0.5 ug/ml by CLSI broth microdilution method
[23] = system: Staphylococcus aureus; assay: Antibacterial activity against Methicillin-sensitive Staphylococcus aureus assessed as inhibition of bacterial growth at 4 ug/ml by CLSI broth microdilution method
[24] = system: Staphylococcus aureus; assay: Antibacterial activity against Methicillin-resistant Staphylococcus aureus assessed as inhibition of bacterial growth at 0.06 ug/ml by CLSI broth microdilution method
Outline: (§4)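 Recent clinical isolates from skin/soft tissue, bloodstream and respiratory specimens. Tested by broth microdilution per CLSI M7-A7 and M100-S18, with the appropriate quality controls. The thymidine content of the test medium was assessed to rule out artifactual inhibition.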

[25] = system: Staphylococcus aureus; assay: Antibacterial activity against Methicillin-resistant Staphylococcus aureus assessed as inhibition of bacterial growth at 0.5 ug/ml by CLSI broth microdilution method; outline: as §4
[26] = system: Staphylococcus aureus; assay: Antibacterial activity against Methicillin-resistant Staphylococcus aureus assessed as inhibition of bacterial growth at 1 ug/ml by CLSI broth microdilution method; outline: as §4
[27] = system: Staphylococcus aureus; assay: Antibacterial activity against Methicillin-resistant Staphylococcus aureus assessed as inhibition of bacterial growth at 2 ug/ml by CLSI broth microdilution method; outline: as §4
[28] = system: Streptococcus sp. 'group A'; assay: Antibacterial activity against Beta-hemolytic Streptococcus group A assessed as inhibition of bacterial growth at 0.03 ug/ml by CLSI broth microdilution method; outline: as §1
[29] = system: Streptococcus sp. 'group A'; assay: Antibacterial activity against Beta-hemolytic Streptococcus group A assessed as inhibition of bacterial growth at 0.06 ug/ml by CLSI broth microdilution method; outline: as §1
[30] = system: Streptococcus sp. 'group A'; assay: Antibacterial activity against Beta-hemolytic Streptococcus group A assessed as inhibition of bacterial growth at […] by CLSI broth microdilution method
[31] = system: Streptococcus sp. 'group A'; assay: Antibacterial activity against Beta-hemolytic Streptococcus group A assessed as inhibition of bacterial growth at 0.5 ug/ml by CLSI broth microdilution method; outline: as §1
[32] = system: Streptococcus sp. 'group A'; assay: Antibacterial activity against Beta-hemolytic Streptococcus group A assessed as inhibition of bacterial growth at 1 ug/ml by CLSI broth microdilution method; outline: as §1
[33] = system: Streptococcus sp. 'group A'; assay: Antibacterial activity against Beta-hemolytic Streptococcus group A assessed as inhibition of bacterial growth at 2 ug/ml by CLSI broth microdilution method; outline: as §1
[34] = system: Streptococcus sp. 'group A'; assay: Antibacterial activity against Beta-hemolytic Streptococcus group A assessed as inhibition of bacterial growth at 4 ug/ml by CLSI broth microdilution method; outline: as §1
[35] = system: Streptococcus sp. 'group A'; assay: Antibacterial activity against Beta-hemolytic Streptococcus group A assessed as inhibition of bacterial growth at 8 ug/ml by CLSI broth microdilution method; outline: as §1
[36] = system: Streptococcus sp. 'group B'; assay: Antibacterial activity against Beta-hemolytic Streptococcus group B assessed as inhibition of bacterial growth at 0.03 ug/ml by CLSI broth microdilution method; outline: as §1
[37] = system: Streptococcus sp. 'group B'; assay: Antibacterial activity against Beta-hemolytic Streptococcus group B assessed as inhibition of bacterial growth at 0.06 ug/ml by CLSI broth microdilution method; outline: as §1
[38] = system: Streptococcus sp. 'group B'; assay: Antibacterial activity against Beta-hemolytic Streptococcus group B assessed as inhibition of bacterial growth at […] by CLSI broth microdilution method
[39] = system: Streptococcus sp. 'group B'; assay: Antibacterial activity against Beta-hemolytic Streptococcus group B assessed as inhibition of bacterial growth at 0.5 ug/ml by CLSI broth microdilution method; outline: as §1
[40] = system: Streptococcus sp. 'group B'; assay: Antibacterial activity against Beta-hemolytic Streptococcus group B assessed as inhibition of bacterial growth at 1 ug/ml by CLSI broth microdilution method; outline: as §1
[41] = system: Streptococcus sp. 'group B'; assay: Antibacterial activity against Beta-hemolytic Streptococcus group B assessed as inhibition of bacterial growth at 2 ug/ml by CLSI broth microdilution method; outline: as §1
[42] = system: Streptococcus sp. 'group B'; assay: Antibacterial activity against Beta-hemolytic Streptococcus group B assessed as inhibition of bacterial growth at 4 ug/ml by CLSI broth microdilution method; outline: as §1

## COc1cc(Cc2cnc(N)nc2N)cc(OC)c1OC [TRIMETHOPRIM]
[1]
  inhibition at 0.03 µg/mL: 0.6%
[2]
  inhibition at […]: 29.7%
[3]
  inhibition at […]: 56.5%
[4]
  inhibition at 0.5 µg/mL: 62.9%
[5]
  inhibition at 1 µg/mL: 64.5%
[6]
  inhibition at 4 µg/mL: 70%
[7]
  inhibition at 8 µg/mL: 70.6%
[8]
  inhibition (INH): 100%
[9]
  inhibition at 0.03 µg/mL: 13.9%
[10]
  inhibition at 0.06 µg/mL: 30.4%
[11]
  inhibition at […]: 36%
[12]
  inhibition at 0.5 µg/mL: 37.6%
[13]
  inhibition at 1 µg/mL: 38%
[14]
  inhibition at 4 µg/mL: 38.9%
[15]
  MIC50: 1 µg/mL (≈ 3.44 µM)
  MIC90: 1 µg/mL (≈ 3.44 µM)
[16]
  MIC50: 0.25 µg/mL (≈ 0.861 µM)
  MIC90: 0.5 µg/mL (≈ 1.72 µM)
[17]
  MIC50: 1 µg/mL (≈ 3.44 µM)
  MIC90: 4 µg/mL (≈ 13.8 µM)
[18]
  MIC50: 0.25 µg/mL (≈ 0.861 µM)
  MIC90: > 64 µg/mL
[19]
  MIC50: 32 µg/mL (≈ 110 µM)
  MIC90: > 64 µg/mL
[20]
  Activity: 0.3%
[21]
  Activity: 2.4%
[22]
  inhibition at 0.5 µg/mL: 34.3%
[23]
  inhibition at 4 µg/mL: 98.5%
[24]
  inhibition at 0.06 µg/mL: < 0.1%
[25]
  inhibition at 0.5 µg/mL: 47.7%
[26]
  inhibition at 1 µg/mL: 88.5%
[27]
  inhibition at 2 µg/mL: 92.1%
[28]
  inhibition at 0.03 µg/mL: 0.8%
[29]
  inhibition at 0.06 µg/mL: 8.6%
[30]
  inhibition at […]: 45.9%
[31]
  inhibition at 0.5 µg/mL: 98.5%
[32]
  inhibition at 1 µg/mL: 99.5%
[33]
  inhibition at 2 µg/mL: 100%
[34]
  inhibition at 4 µg/mL: 100%
[35]
  inhibition at 8 µg/mL: 100%
[36]
  inhibition at 0.03 µg/mL: 0%
[37]
  inhibition at 0.06 µg/mL: 0%
[38]
  inhibition at […]: 0%
[39]
  inhibition at 0.5 µg/mL: 5.9%
[40]
  inhibition at 1 µg/mL: 51%
[41]
  inhibition at 2 µg/mL: 89.2%
[42]
  inhibition at 4 µg/mL: 99.5%

## COc1cc(Cc2cnc(N)nc2N)c2c(c1OC)OC(C1CC1)C=C2 (centres undefined)
[1]
  inhibition at 0.03 µg/mL: 63.9%
[2]
  inhibition at […]: 69%
[3]
  inhibition at […]: 70.6%
[4]
  inhibition at 0.5 µg/mL: 70.6%
[5]
  inhibition at 1 µg/mL: 71%
[6]
  inhibition at 4 µg/mL: 96.8%
[7]
  inhibition at 8 µg/mL: 1.9%
[8]
  inhibition (INH): 100%
[9]
  inhibition at 0.03 µg/mL: 37.6%
[10]
  inhibition at 0.06 µg/mL: 37.6%
[11]
  inhibition at […]: 38%
[12]
  inhibition at 0.5 µg/mL: 39.3%
[13]
  inhibition at 1 µg/mL: 42.2%
[14]
  inhibition at 4 µg/mL: 74.9%
[15]
  MIC50: 0.06 µg/mL (≈ 0.169 µM)
  MIC90: 0.12 µg/mL (≈ 0.339 µM)
[16]
  MIC50: 0.015 µg/mL (≈ 0.0423 µM)
  MIC90: 0.03 µg/mL (≈ 0.0846 µM)
[17]
  MIC50: 0.12 µg/mL (≈ 0.339 µM)
  MIC90: 0.25 µg/mL (≈ 0.705 µM)
[18]
  MIC50: 0.015 µg/mL (≈ 0.0423 µM)
  MIC90: 4 µg/mL (≈ 11.3 µM)
[19]
  MIC50: 2 µg/mL (≈ 5.64 µM)
  MIC90: > 8 µg/mL
[20]; Staphylococcus aureus
  inhibition at […]: 95.6%
[21]; Staphylococcus aureus
  inhibition at […]: 98.5%
[22]
  inhibition at 0.5 µg/mL: 98.6%
[23]
  inhibition at 4 µg/mL: 99.9%
[24]
  inhibition at 0.06 µg/mL: 69.6%
[25]
  inhibition at 0.5 µg/mL: 92.9%
[26]
  inhibition at 1 µg/mL: 93.8%
[27]
  inhibition at 2 µg/mL: 94.6%
[28]
  inhibition at 0.03 µg/mL: 94.9%
[29]
  inhibition at 0.06 µg/mL: 99.3%
[30]
  inhibition at […]: 100%
[31]
  inhibition at 0.5 µg/mL: 100%
[32]
  inhibition at 1 µg/mL: 100%
[33]
  inhibition at 2 µg/mL: 100%
[34]
  inhibition at 4 µg/mL: 100%
[35]
  inhibition at 8 µg/mL: 100%
[36]
  inhibition at 0.03 µg/mL: 0.5%
[37]
  inhibition at 0.06 µg/mL: 5.4%
[38]
  inhibition at […]: 55.4%
[39]
  inhibition at 0.5 µg/mL: 100%
[40]
  inhibition at 1 µg/mL: 100%
[41]
  inhibition at 2 µg/mL: 100%
[42]
  inhibition at 4 µg/mL: 100%
